Columns and labels:
[1] = molecular target: T1, Nuclear receptor subfamily 1 group I member 3 (Mus musculus, UniProt O35627); assay: Enhancement of steroid receptor coactivator 1 binding to wild type mouse CAR expressed in HEK293 cells at 10 uM by yeast two-hybrid assay; settings: for fold induction at 10 µM: HEK293, mouse, read-out: FC
T1 sequence (O35627 whole entry): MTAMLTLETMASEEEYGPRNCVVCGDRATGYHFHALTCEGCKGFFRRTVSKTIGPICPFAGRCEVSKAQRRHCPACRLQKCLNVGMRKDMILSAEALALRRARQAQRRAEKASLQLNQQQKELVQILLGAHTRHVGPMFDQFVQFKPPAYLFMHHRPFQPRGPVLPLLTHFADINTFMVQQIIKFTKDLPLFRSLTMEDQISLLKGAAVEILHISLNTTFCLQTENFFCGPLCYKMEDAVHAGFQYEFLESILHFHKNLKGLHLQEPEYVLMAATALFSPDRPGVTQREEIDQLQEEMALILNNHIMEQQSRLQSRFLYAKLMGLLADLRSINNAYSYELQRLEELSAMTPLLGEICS

[2] = molecular target: T2, Nuclear receptor subfamily 1 group I member 3 (Mus musculus, UniProt O35627, S251L); assay: Effect on steroid receptor coactivator 1 binding to mouse CAR S251L mutant […] at 10 uM by yeast two-hybrid assay; type: cell-based; settings: read-out: Activity
In short: (§1)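 Yeast two-hybrid assay. Yeast co-expressing wild-type or mutant mouse CAR LBD and the SRC-1 partner were selected on SD plates lacking leucine and tryptophan. Random colonies were pooled and amplified, then treated with DMSO or test chemical for 3.5 h. β-galactosidase activity was normalized to cell density and set relative to wild-type mCAR + SRC-1 with DMSO (=100). Mean ± standard deviation of two determinations, each in triplicate.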

[3] = molecular target: T3, Nuclear receptor subfamily 1 group I member 3 (Mus musculus, UniProt O35627, I252L); assay: (§2) Enhancement of steroid receptor coactivator 1 binding to mouse CAR I252L mutant […] at 10 uM by yeast two-hybrid assay; type: cell-based
[4] = molecular target: T2, Nuclear receptor subfamily 1 group I member 3; assay: Decrease in nuclear co-repressor receptor binding to mouse CAR S251L mutant […] at 10 uM by yeast two-hybrid assay; type: cell-based; parameters: scale not given: the % may be the effect or the level left
[5] = molecular target: T4, Nuclear receptor subfamily 1 group I member 3 (Mus musculus, UniProt O35627, L253F); assay: Decrease in mouse CAR L253F mutant activation expressed in HEK293 cells at 10 uM by mammalian one-hybrid assay; type: cell-based; settings: read-out: Activity
In short: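 GAL4-DBD fused to mouse CAR LBD (residues 118-358), wild-type or point mutant, cotransfected with UASx4-tk-luc reporter and pCMVβ into HEK293 cells. Cells were exposed to final 1 µM, 2 µM or 10 µM test chemical, or 0.1% v/v DMSO, for 24 h after transfection. Luciferase was normalized to β-galactosidase and set against empty GAL4 vector (=1.0). Mean ± standard deviation, three independent experiments.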

[6] = molecular target: T1, Nuclear receptor subfamily 1 group I member 3; assay: Increase in nuclear co-repressor receptor binding to wild type mouse CAR expressed in […] cells at 2 uM by yeast two-hybrid assay; type: cell-based
In short: (§3)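 Yeast two-hybrid: yeast expressing wild-type or mutant mouse CAR LBD plus SRC-1 or NCoR, selected on SD medium lacking Leu and Trp. Pooled colonies treated with DMSO or test chemical for 3.5 h. β-Galactosidase normalized to cell density. SRC-1 reference: wild-type + DMSO = 100. NCoR reference: 10 µM androstenol = 100. Mean ± SD, two independent determinations, each in triplicate.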

[7] = molecular target: T5, Nuclear receptor subfamily 1 group I member 3 (Mus musculus, UniProt O35627, L353A); assay: Effect on steroid receptor coactivator 1 binding to mouse CAR L353A mutant […] at 10 uM by yeast two-hybrid assay; type: cell-based; settings: read-out: Activity; in short: as §1
[8] = molecular target: Nuclear receptor subfamily 1 group I member 3 (Mus musculus, UniProt O35627, T350M); settings: HEK293, mouse, read-out: Activity
[9] = molecular target: T1, Nuclear receptor subfamily 1 group I member 3; assay: Enhancement of steroid receptor coactivator 1 binding to wild type mouse CAR expressed in HEK293 cells at 2 uM by yeast two-hybrid assay; settings: hek293, 2 µM
[10] = molecular target: T1, Nuclear receptor subfamily 1 group I member 3; assay: Enhancement of steroid receptor coactivator 1 binding to wild type mouse CAR expressed in HEK293 cells at 1 uM by yeast two-hybrid assay; settings: read-out: FC
[11] = molecular target: T3, Nuclear receptor subfamily 1 group I member 3; assay: as §2; type: cell-based; in short: as §3; remark: listed apart in the source
[12] = molecular target: Nuclear receptor subfamily 1 group I member 3 (Mus musculus, UniProt O35627, H213A); settings: HEK293, mouse
[13] = molecular target: T1, Nuclear receptor subfamily 1 group I member 3; assay: Activation of wild type mouse CAR expressed in HEK293 cells at 10 uM by mammalian one-hybrid transactivation assay; settings: hek293, 10 µM
[14] = molecular target: T3, Nuclear receptor subfamily 1 group I member 3; settings: HEK293, mouse, read-out: Activity
[15] = molecular target: Nuclear receptor subfamily 1 group I member 3 (Mus musculus, UniProt O35627, N175A); settings: HEK293, mouse, read-out: Activity
[16] = molecular target: T6, Nuclear receptor subfamily 1 group I member 3 (Mus musculus, UniProt O35627, T350A); settings: HEK293, mouse
[17] = molecular target: T7, Nuclear receptor subfamily 1 group I member 3 (Mus musculus, UniProt O35627, F171A); settings: HEK293, mouse
[18] = molecular target: T4, Nuclear receptor subfamily 1 group I member 3; settings: HEK293, mouse
[19] = molecular target: T6, Nuclear receptor subfamily 1 group I member 3; assay: Decrease in nuclear co-repressor receptor binding to mouse CAR T350A mutant […] at 10 uM by yeast two-hybrid assay; type: cell-based; parameters: scale not given: the % may be the effect or the level left
[20] = molecular target: T7, Nuclear receptor subfamily 1 group I member 3; assay: Activation of mouse CAR F171A mutant expressed in HEK293 cells at 10 uM by mammalian one-hybrid assay; type: cell-based; settings: hek293, 10 µM
[21] = molecular target: Nuclear receptor subfamily 1 group I member 3 (Mus musculus, UniProt O35627, Y336A); settings: HEK293, mouse, read-out: Activity
[22] = molecular target: Nuclear receptor subfamily 1 group I member 3 (Mus musculus, UniProt O35627, L212A); assay: Activation of mouse CAR L212A mutant expressed in HEK293 cells at 10 uM by mammalian one-hybrid assay; type: cell-based; settings: hek293, 10 µM
[23] = molecular target: T5, Nuclear receptor subfamily 1 group I member 3; assay: Decrease in nuclear co-repressor receptor binding to mouse CAR L353A mutant […] at 10 uM by yeast two-hybrid assay; type: cell-based; settings: read-out: Activity
In short: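 Yeast expressing wild-type or mutant mouse CAR LBD plus NCoR, selected on SD plates lacking leucine and tryptophan. Pooled colonies treated with DMSO or compound for 3.5 h. β-Galactosidase activity normalized to cell density. Reference is 10 µM androstenol (=100). Mean ± SD of two independent determinations, each in triplicate.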

T5 sequence (O35627 whole entry L353A): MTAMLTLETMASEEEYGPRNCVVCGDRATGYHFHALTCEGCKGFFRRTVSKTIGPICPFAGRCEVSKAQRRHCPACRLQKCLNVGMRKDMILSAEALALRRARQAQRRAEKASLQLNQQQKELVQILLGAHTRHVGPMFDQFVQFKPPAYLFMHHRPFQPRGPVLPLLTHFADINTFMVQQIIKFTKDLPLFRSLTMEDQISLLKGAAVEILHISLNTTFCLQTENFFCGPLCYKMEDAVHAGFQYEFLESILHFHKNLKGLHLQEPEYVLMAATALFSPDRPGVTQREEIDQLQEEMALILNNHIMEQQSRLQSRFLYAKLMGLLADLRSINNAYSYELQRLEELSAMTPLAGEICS
Chain of Nuclear receptor subfamily 1 group I member 3 (Mus musculus, UniProt O35627, N175A) (O35627 whole entry N175A): as the sequence (O35627 whole entry L353A) above, with N175A, A353L counted along it
T7 sequence (O35627 whole entry F171A): as the sequence (O35627 whole entry L353A) above, with F171A, A353L counted along it
Chain of Nuclear receptor subfamily 1 group I member 3 (Mus musculus, UniProt O35627, Y336A) (O35627 whole entry Y336A): as the sequence (O35627 whole entry L353A) above, with Y336A, A353L counted along it
T2 sequence (O35627 whole entry S251L, the tested form may be a part): as the sequence (O35627 whole entry L353A) above, with S251L, A353L counted along it
T6 sequence (O35627 whole entry T350A): as the sequence (O35627 whole entry L353A) above, with T350A, A353L counted along it
Chain of Nuclear receptor subfamily 1 group I member 3 (Mus musculus, UniProt O35627, H213A) (O35627 whole entry H213A): as the sequence (O35627 whole entry L353A) above, with H213A, A353L counted along it
T4 sequence (O35627 whole entry L253F, the tested form may be a part): as the sequence (O35627 whole entry L353A) above, with L253F, A353L counted along it
Chain of Nuclear receptor subfamily 1 group I member 3 (Mus musculus, UniProt O35627, L212A) (O35627 whole entry L212A): as the sequence (O35627 whole entry L353A) above, with L212A, A353L counted along it
T3 sequence (O35627 whole entry I252L): as the sequence (O35627 whole entry L353A) above, with I252L, A353L counted along it
Chain of Nuclear receptor subfamily 1 group I member 3 (Mus musculus, UniProt O35627, T350M) (O35627 whole entry T350M): as the sequence (O35627 whole entry L353A) above, with T350M, A353L counted along it

Row | Compound | fold induction at 10 µM [1] | activity at 10 µM [2] | Activity [3] | Activity [4] | inhibition at 10 µM [5] | fold change (FC) [6] | activity at 10 µM [7] | inhibition at 10 µM [8] | FC [9] | fold induction at 1 µM [10] | Activity [11] | activity at 10 µM [12] | fold change (FC) [13] | inhibition at 10 µM [14] | inhibition at 10 µM [15] | activity at 10 µM [16] | activity at 10 µM [17] | activity at 10 µM [18] | Activity [19] | inhibition at 10 µM [21] | other results
1 | COc1ccc(C(=O)CCCc2ccccc2)cc1 | 2.5 | < 50% | > 150% | >= 50% | < 50% | 4 | < 50% | ≥ 50% | 2.5 | 2.5 | >= 50% | < 50% | 1.4 | 50% | ≥ 50% | < 50% | < 50% | < 50% | >= 50% | ≥ 50% | Activity [20]: > 100%; Activity [22]: 50%
2 | COc1ccccc1CC(CC(=O)Cc1ccccc1)OC (stereo not given) | 2.5 | < 50% | >= 50% | >= 50% | < 50% | 4 | < 50% | ≥ 50% | 2.5 | 2.5 | > 50% | < 50% | 2 | < 50% | ≥ 50% | < 50% | < 50% | < 50% | >= 50% | ≥ 50% | inhibition at 10 µM [23]: ≥ 50%; Activity [20]: > 100%; Activity [22]: < 50%
3 | Clc1cnc(Oc2ccc(Oc3ncc(Cl)cc3Cl)cc2)c(Cl)c1 | 2.5 |  |  |  |  |  |  |  | 2.5 | 2.5 |  |  |  |  |  |  |  |  |  |  | 
4 | C[C@]12CC[C@@H](O)C[C@@H]1CC[C@@H]1[C@@H]2CC[C@]2(C)C=CC[C@@H]12 [ANDROSTENOL] |  | < 50% | > 150% | >= 50% | < 50% |  | < 50% | ≥ 50% |  |  |  | < 50% |  | < 50% | ≥ 50% | < 50% | < 50% | < 50% | >= 50% | ≥ 50% | Activity ([1]; mouse, hek293, 10 µM): Not Active; inhibition at 10 µM [23]: ≥ 50%
5 | Clc1ccccc1C(c1ccccc1)(c1ccccc1)n1ccnc1 [CLOTRIMAZOLE] | 2.5 |  |  |  |  | 4 |  |  | 2.5 | 2.5 |  |  |  |  |  |  |  |  |  |  | 
6 | COc1ccc(C(c2ccc(OC)cc2)C(Cl)(Cl)Cl)cc1 [METHOXYCHLOR] | 2.5 | < 50% | >= 50% | >= 50% |  | 4 | < 50% | ≥ 50% | 2.5 | 2.5 | >= 50% | < 50% | 1.4 | 50% | ≥ 50% | < 50% | < 50% | < 50% | >= 50% | ≥ 50% | inhibition at 10 µM [23]: ≥ 50%; Activity [20]: < 50%; Activity [22]: 50%

Source: ChEMBL document CHEMBL1152300, “Ligand specificity of constitutive androstane receptor as probed by induced-fit docking and mutagenesis” (J Med Chem, 2008)
